Experimental data taken from article PMC5839514 (MedChemComm, 2017).
Like-named read-outs stand apart in the source and are kept apart here. Each block holds one compound with its values, some of them ahead of it.

Legend:
fibroblast HEL 299 cells = assay: Cell proliferation assay, normal fibroblast HEL 299 cells; format: cell-based
Method in brief: (§1)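 Cells were obtained from a university collaborator and grown in RPMI or DMEM with 5% or 10% fetal bovine serum plus 1% penicillin/streptomycin. The medium for each line is not specified. Cells were seeded at 3 × 10^4 per well and treated with test compound or DMSO. After 4 days, cell number and viability were counted on an automated cell viability analyzer.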

[1] = test system: LS174T colon cancer cells; assay: Cell proliferation assay, LS174T colon cancer cells; format: cell-based; settings: Table 3
Method in brief: (§2)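 Cells were kept in RPMI or DMEM with 5% or 10% fetal bovine serum and 1% penicillin/streptomycin. They were plated at 3 × 10^4 cells per well in 12-well plates and treated with DMSO or test compound. After 4 days, cell number and viability were counted on a Vi-Cell viability analyzer. Inhibition is relative to DMSO.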

HT-29 = assay: Cell proliferation assay, HT-29 colon cancer cells; format: cell-based
Method in brief: as §2

lung epithelial BEAS-2B = assay: Cell proliferation assay, normal lung epithelial BEAS-2B cells; format: cell-based
Method in brief: as §1

cyclin D1 = assay: Western blot of cyclin D1 in LS174T cells; format: cell-based; settings: 300 nM
Method in brief: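 LS174T colon cancer cells were exposed to test compound at 300 nM. Lysates were immunoblotted with antibodies against cyclin D1, p21Wif1/Cip1 and β-tubulin.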

[2] = test system: LS174T colon cancer cells; settings: cited from earlier work; for Inhibition of proliferation (%) of LS174T cells: Table 1
[3] = test system: cyclin-dependent kinase inhibitor p21^Wif1/Cip1; assay: Western blot of p21^Wif1/Cip1 in LS174T cells; format: cell-based; settings: 300 nM
Water solubility = format: physicochemical; settings: for Water solubility of hydrochloride salt: hydrochloride salts

SMILES: N.N.[Cl][Pt][Cl] [Cisplatin]
Percentage inhibition of the proliferation of normal cells (fibroblast HEL 299 cells; 1 μM): 37.5±4.1%
Percentage inhibition of the proliferation of normal cells (fibroblast HEL 299 cells; 10 μM): 57.8±0.3%
Percentage inhibition of the proliferation of colon cancer cells ([1]; 1 μM): 24.2±5.6%
Percentage inhibition of the proliferation of colon cancer cells ([1]; 10 μM): 82.1±1.4%
Percentage inhibition of the proliferation of colon cancer cells (HT-29; 1 μM): 4.4±5.9%
Percentage inhibition of the proliferation of colon cancer cells (HT-29; 10 μM): 72.7±3.5%
Percentage inhibition of the proliferation of normal cells (lung epithelial BEAS-2B; 1 μM): 39.2±14.9%
Percentage inhibition of the proliferation of normal cells (lung epithelial BEAS-2B; 10 μM): 82.4±0.2%

SMILES: CN(C)c1ccc(C#Cc2c(F)cccc2F)cc1 [Compound 2, 4-((2,6-difluorophenyl)ethynyl)-N,N-dimethylaniline]
Effect on cyclin D1 (western blot) (cyclin D1): inhibited cyclin D1
Inhibition of cell proliferation (%) of colon cancer LS174T cells ([2]; 30 nM, Table 2): 57±1.2%
Inhibition of proliferation (%) of LS174T cells ([2]; 100 nM): 85.2±0.5%
Inhibition of proliferation (%) of LS174T cells ([2]; 1 μM): 99.5±0.1%
Effect on p21^Wif1/Cip1 (western blot) [3]: induced cyclin-dependent kinase inhibitor p21^Wif1/Cip1
Water solubility (Water solubility; parent compound): sparingly water-soluble

SMILES: CN(C)c1ncc(C#Cc2c(F)cccc2F)c2ccccc12 [Compound 5mm, 4-((2,6-Difluorophenyl)ethynyl)-N,N-dimethylisoquinolin-1-amine]
Effect on cyclin D1 (western blot) (cyclin D1): inhibited cyclin D1
Effect on p21^Wif1/Cip1 (western blot) [3]: induced cyclin-dependent kinase inhibitor p21^Wif1/Cip1

SMILES: CNc1ncc(C#Cc2c(F)cccc2F)c2ccccc12 [Compound 5nn, 4-((2,6-Difluorophenyl)ethynyl)-N-methylisoquinolin-1-amine]
Effect on cyclin D1 (western blot) (cyclin D1): inhibited cyclin D1
Effect on p21^Wif1/Cip1 (western blot) [3]: induced cyclin-dependent kinase inhibitor p21^Wif1/Cip1

The next lines start with the values.

Water solubility of hydrochloride salt (Water solubility): completely water-soluble
SMILES: CN1CCN(c2ncc(C#Cc3c(F)cccc3F)c3ccccc23)CC1.Cl [Compound 5oo, 4-((2,6-Difluorophenyl)ethynyl)-1-(4-methylpiperazin-1-yl)isoquinoline]

Water solubility of hydrochloride salt (Water solubility): completely water-soluble
SMILES: CN(C)c1ncc(C#Cc2c(F)cccc2F)c2ncccc12 [Compound 5pp, 8-((2,6-Difluorophenyl)ethynyl)-N,N-dimethyl-1,6-naphthyridin-5-amine]
